Assay [1] concerns MDA-MB-231. In words: Induction of apoptosis in human MDA-MB-231 cells assessed as PARP cleavage at 0.5 uM measured after 6 hrs by western blot assay. The format is functional, cell-based. The essentials: (§1)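 Cells exposed to 0.5 µM for 6 h. Lysates resolved by SDS-PAGE and blotted to PVDF, blocked in 5% milk/TBST, probed with primary antibodies at 1:1000, ECL detection. Apoptosis scored as the densitometric ratio of cleaved PARP band to intact PARP band; mean ± SD, n = 3.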
(Immunoblotting shows a protein as a band on a membrane.)

Assay [2] concerns HCT-116. In words: Induction of apoptosis in human HCT-116 cells assessed as PARP cleavage at 0.5 uM measured after 6 hrs by western blot assay. The format is functional, cell-based. The essentials:
as §1

The subject of assay [3] is MDA-MB-231. Briefly: Induction of apoptosis in human MDA-MB-231 cells assessed as PARP cleavage at 0.5 uM measured after 6 hrs by western blot assay relative to Di(1H-indol-3-yl)(4-(trifluoromethyl)phenyl)methylium methanesulfonate. The class given is functional. The essentials: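 MDA-MB-231 in DMEM with 10% FBS, 0.5 µM for 6 h, then PARP western blot with 1:1000 primary antibodies and ECL. Cleaved PARP/PARP band intensity ratio expressed relative to the reference methylium methanesulfonate, whose ratio was set to 1. Mean ± SD, n = 3.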

Assay [4] has as its system MCF-10A. Briefly: Cytotoxicity against human MCF-10A cells assessed as inhibition of cell growth measured after 24 hrs by MTT assay. The format is cell-based. The gist of the method:
(§2)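 MTT viability assay, 24 h exposure to a concentration series, 10^4 cells/well. Cancer lines were in DMEM (BT549, MDA-MB-231) or RPMI-1640 (HCT116, SW620) with 10% FBS. MCF10A and NCM460 were in DMEM with 20% FBS and 10 ng/ml EGF. MTT at 5 mg/mL for 4 h at 37 °C, formazan dissolved in DMSO, A490. IC50 from curve fit; mean ± SD, at least 6 experiments.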
On the technique in general: Formazan colour is commonly taken as a measure of viable cells.

The subject of assay [5] is HCT-116. In words: Cytotoxicity against human HCT-116 cells assessed as inhibition of cell growth measured after 24 hrs by MTT assay. The class given is functional, cell-based. The gist of the method:
as §2

In assay [6] the test system is NCM460. Briefly: Cytotoxicity against human NCM460 cells assessed as inhibition of cell growth measured after 24 hrs by MTT assay. The format is cell-based. The essentials: as §2
Assay [7] concerns MDA-MB-231. In words: Cytotoxicity against human MDA-MB-231 cells assessed as inhibition of cell growth measured after 24 hrs by MTT assay. The format is functional, cell-based. As to conditions: MDA-MB-231, 24 h. The essentials: as §2
Assay [8] concerns BT-549. Briefly: Cytotoxicity against human BT-549 cells assessed as inhibition of cell growth measured after 24 hrs by MTT assay. The class given is functional, cell-based. The settings on record: BT-549, 24 h. The essentials: as §2
Assay [9] concerns SW-620. In words: Cytotoxicity against human SW-620 cells assessed as inhibition of cell growth measured after 24 hrs by MTT assay. The format is functional, cell-based. The settings on record: SW-620, 24 h. The essentials:
as §2

Assay [10] deals with MEF. In words: Induction of apoptosis in wild type mouse MEF cells assessed as PARP cleavage at 0.5 uM measured after 6 hrs by western blot assay. The class given is functional, cell-based. The essentials:
(§3)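 Wild-type, Nur77−/− or Bcl-2−/− mouse embryonic fibroblasts grown in DMEM with 10% FBS and treated with 0.5 µM for 6 h. PARP cleavage detected by western blot, primary antibodies at 1:1000, ECL.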

Assay [11] has as its system MEF. Briefly: Induction of apoptosis in mouse MEF cells lacking Nur77 assessed as PARP cleavage at 0.5 uM measured after 6 hrs by western blot assay. The class given is functional, cell-based. The essentials: as §3
Assay [12] has as its system MEF. In words: Induction of apoptosis in mouse MEF cells deficient in Bcl2 assessed as PARP cleavage at 0.5 uM measured after 6 hrs by Western blot assay. The class given is functional, cell-based. The gist of the method:
as §3

Structures are written as SMILES. The source made the active and inactive calls. No cut-off for these calls is given here.

The term IC50 denotes the concentration needed to halve the response being measured.

Turning to `O=[N+]([O-])c1ccc([C+](c2c[nH]c3ccccc23)c2c[nH]c3ccccc23)cc1`, the outcome in [1] was inactive. Besides, the result in assay [2] was Active.
Take `c1ccc2c([C+](c3c[nH]c4ccccc34)c3csc4ccccc34)c[nH]c2c1`: the result in [1] was inactive. In assay [2], the result was Active.
On the same counts, the results for `COC(=O)c1ccc([C+](c2c[nH]c3ccccc23)c2c[nH]c3ccccc23)cc1` are “Active” and “Active”.
On the same counts, the results for `c1cncc([C+](c2c[nH]c3ccccc23)c2c[nH]c3ccccc23)c1` are “inactive” and “Active”.
In the same order, the values of `Oc1ccc([C+](c2c[nH]c3ccccc23)c2c[nH]c3ccccc23)cc1` are “Active” and “inactive”.
Turning to `CS(=O)(=O)[O-].c1ccc([C+](c2c[nH]c3ccccc23)c2c[nH]c3ccccc23)cc1`, in assay [1], the result was Active. The outcome in [2] was inactive. Also, the “fold change (FC)” value in assay [3] came to 0.01.
Regarding `FC(F)(F)c1ccccc1[C+](c1c[nH]c2ccccc12)c1c[nH]c2ccccc12`, the outcome in assay [1] and in [2] was inactive.
With `O=C(O)c1ccc([C+](c2c[nH]c3ccccc23)c2c[nH]c3ccccc23)cc1`, the result in assay [1] was inactive. Further, in [2], the outcome was Active.
On the same counts, the results for `c1csc([C+](c2c[nH]c3ccccc23)c2c[nH]c3ccccc23)c1` are “inactive” and “Active”.
In the case of `COc1ccc([C+](c2c[nH]c3ccccc23)c2c[nH]c3ccccc23)cc1`, the outcome in assay [1] and in [2] was inactive.
Take `Fc1cccc([C+](c2c[nH]c3ccccc23)c2c[nH]c3ccccc23)c1`: the outcome in assay [1] and in [2] was Active.
With `Oc1ccccc1[C+](c1c[nH]c2ccccc12)c1c[nH]c2ccccc12`, the outcome in assay [1] and in assay [2] was inactive.
Consider `FC(F)(F)c1ccc([C+](c2c[nH]c3ccccc23)c2c[nH]c3ccccc23)cc1`, for which the results for the IC50 in [4] (mcf-10a), in [5] (hct-116) and in assay [6] (ncm460) were 3580 nM, 260 nM and 5130 nM, respectively.
Take `CCc1ccc([C+](c2c[nH]c3ccccc23)c2c[nH]c3ccccc23)cc1`: the result in [1] and in [2] was inactive.
As to `FC(F)(F)c1ccc([C+](c2c[nH]c3ccccc23)c2c[nH]c3ccccc23)c(C(F)(F)F)c1`, the result in [1] and in [2] was inactive.
`c1ccc2c([C+](c3c[nH]c4ccccc34)c3c[nH]c4ccccc34)c[nH]c2c1`: the result in [1] was inactive. Moreover, in assay [2], the result was Active.
In the same order, the values of `Fc1ccccc1[C+](c1c[nH]c2ccccc12)c1c[nH]c2ccccc12` are “inactive” and “inactive”.
On the same counts, the results for `c1coc([C+](c2c[nH]c3ccccc23)c2c[nH]c3ccccc23)c1` are “inactive” and “Active”.
In the same order, the values of `Cc1ccc([C+](c2c[nH]c3ccccc23)c2c[nH]c3ccccc23)cc1` are “inactive” and “inactive”.
As for `CCCCCn1cc([C+](c2ccc(C(F)(F)F)cc2)c2c[nH]c3ccccc23)c2ccccc21`, the result in assay [1] and in assay [2] was inactive.
As to `Cn1cc([C+](c2ccc(C(F)(F)F)cc2)c2cn(C)c3ccccc23)c2ccccc21`, the result in assay [1] was Active. Also, the outcome in assay [2] was inactive.
In the same order, the values of `Cc1cccc([C+](c2c[nH]c3ccccc23)c2c[nH]c3ccccc23)c1` are “inactive” and “Active”.
In the same order, the values of `Clc1cccc([C+](c2c[nH]c3ccccc23)c2c[nH]c3ccccc23)c1` are “inactive” and “Active”.
In the case of `Clc1ccc([C+](c2c[nH]c3ccccc23)c2c[nH]c3ccccc23)cc1`, the result in [1] was inactive. Also, the result in assay [2] was Active.
Regarding `FC(F)(F)c1ccc([C+](c2c[nH]c3ccccc23)c2c[nH]c3ccccc23)cn1`, the result in assay [1], in [2] and in assay [10] was Active. For the same compound, the half-maximal inhibitory concentration (IC50) in assay [7] was 230 nM; in [8] it was 50 nM; in assay [4] (Homo sapiens, MCF-10A, 24 h), 2980 nM; in assay [5] (Homo sapiens, HCT-116, 24 h), 350 nM; in [9], 140 nM; in assay [6] (Homo sapiens, NCM460, 24 h), 8100 nM. Also, the outcome in assay [11] and in [12] was inactive.
On to `FC(F)(F)c1cccc([C+](c2c[nH]c3ccccc23)c2c[nH]c3ccccc23)c1.[Cl-]`, for which the outcome in [1] and in assay [2] was Active. Besides, the IC50 in [7] was determined as 290 nM; in [8] it was 70 nM; in [4] (Homo sapiens, MCF-10A, 24 h) it was 5030 nM; in [5] (Homo sapiens, HCT-116, 24 h), 310 nM; in [9], 130 nM; in assay [6] (Homo sapiens, NCM460, 24 h) it was 10000 nM. In addition, in assay [3], the “fold change (FC)” value is 1.76.
In the case of `CCCn1cc([C+](c2ccc(C(F)(F)F)cc2)c2c[nH]c3ccccc23)c2ccccc21`, the outcome in assay [1], in [2] and in [10] was Active. Also, the 50% inhibitory concentration (IC50) in [7] is 170 nM; in [8], 100 nM; in [4] (Homo sapiens, MCF-10A, 24 h), 1310 nM; in assay [5] (Homo sapiens, HCT-116, 24 h), 350 nM; in assay [9], 160 nM; in assay [6] (Homo sapiens, NCM460, 24 h) it was 5090 nM. Further, the outcome in assay [11] and in assay [12] was inactive.
Take `Fc1ccc([C+](c2c[nH]c3ccccc23)c2c[nH]c3ccccc23)cc1`: the result in assay [1] and in assay [2] was Active.
Take `c1ccc(-c2ccc([C+](c3c[nH]c4ccccc34)c3c[nH]c4ccccc34)cc2)cc1`: the result in [1] and in [2] was Active.
Turning to `Clc1ccccc1[C+](c1c[nH]c2ccccc12)c1c[nH]c2ccccc12`, the outcome in [1] and in assay [2] was inactive.
Consider `CC(C)(C)c1ccc([C+](c2c[nH]c3ccccc23)c2c[nH]c3ccccc23)cc1`, for which the outcome in assay [1] and in assay [2] was inactive.
Consider `CCCCn1cc([C+](c2ccc(C(F)(F)F)cc2)c2c[nH]c3ccccc23)c2ccccc21`, for which the result in assay [1] and in [2] was Active.
As to `Oc1cccc([C+](c2c[nH]c3ccccc23)c2c[nH]c3ccccc23)c1`, the outcome in [1] was inactive. The outcome in [2] was Active.
On the same counts, the results for `COc1cccc([C+](c2c[nH]c3ccccc23)c2c[nH]c3ccccc23)c1` are “inactive” and “Active”.

The record behind these values is ChEMBL document CHEMBL4819003, “Optimization of novel oxidative DIMs as Nur77 modulators of the Nur77-Bcl-2 apoptotic pathway” (Eur J Med Chem, 2021).
